pEC50: −log10 of the molar value.
Legend:
[1] = test system: S. mansoni adult worms; conditions: read-out: EC50 for S. mansoni adult worms; cited from earlier work
[2] = test system: Caenorhabditis elegans; test: Lethal toxicity assay in C. elegans; assay type: in vivo; conditions: L4-stage larvae, Bristol N2 strain, 24 h, 21 °C
Outline: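 C. elegans Bristol N2 was grown on NGM plates seeded with E. coli OP50. Synchronized L4 larvae, 60/well in M9 medium, were exposed to test compound starting at 1,000 µM, with ivermectin reference and 1% DMSO negative control. Viability was scored by movement after 24 h at 21 °C. Triplicate; LD50 from sigmoidal dose-response curves.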

[3] = test system: Schistosoma mansoni adult worms; test: In vitro assay with adult S. mansoni; assay type: cell-based; conditions: concentrations starting from 50 µM, up to 72 h
Outline: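 S. mansoni (Belo Horizonte strain) adults were perfused from the hepatic portal vein of Swiss mice 49 days post-infection. One worm pair/well in RPMI 1640 with 10% FBS, penicillin and streptomycin; test compound starting at 50 µM, with praziquantel, metal salts and 1% DMSO controls; 37 °C, 5% CO₂, up to 72 h. Viability by inverted microscope at 0, 24, 48 and 72 h; death meant no movement ≥1 min after gentle stimulation. Triplicate; EC50 by sigmoidal fit.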

[4] = test system: Angiostrongylus cantonensis L1 larvae; test: In vitro assay with A. cantonensis L1 larvae; assay type: cell-based; conditions: for activity against A. cantonensis: L1 larvae, concentrations starting from 50 µM, 24 h
Outline: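 A. cantonensis (NPDN-AC strain, cycled through B. glabrata and Wistar rats) L1 larvae were recovered from rat feces by the Rugai technique and washed in RPMI 1640 with antibiotics. About 100 larvae/well were exposed to test compound starting at 50 µM at 21 °C, with drug-free medium, metal salt and 1% DMSO controls. Viability was checked microscopically at 0 and 24 h; efficacy meant ≥60% larvae immobile.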

C=C1C(=O)O[C@@H]2/C=C(\CO)CC/C=C(\C)C[C@H](OC(=O)C(=C)[C@@H](O)CO)[C@@H]12 [cnicin]
pEC50 [1]: 4.30

C/C=C/c1cc(OC)c2c(c1)[C@H](C)[C@@H](c1ccc(O)c(OC)c1)O2 [licarin A]
pEC50 [1]: 4.52

O=C1C(=O)c2cccnc2-c2ncccc21.O=C1C(=O)c2cccnc2-c2ncccc21.[Ag+].[O-][Cl+3]([O-])([O-])[O-] [Ag-phendione, [Ag(phendione)2](ClO4)]
C. elegans LD50 [2]: 167 µM

CC(=O)Oc1cc(C(C)C)ccc1C [carvacryl acetate]
pEC50 [1]: 4.38

O.O.O.O.O.O=S(=O)([O-])[O-].[Cu+2] [CuSO₄·5 H₂O]
antischistosomal activity [3]: no antischistosomal activity | activity against A. cantonensis [4]: no activity

O.O.O.O.O.O.O.O.O=C1C(=O)c2cccnc2-c2ncccc21.O=C1C(=O)c2cccnc2-c2ncccc21.O=C1C(=O)c2cccnc2-c2ncccc21.[Cu+2].[O-][Cl+3]([O-])([O-])[O-].[O-][Cl+3]([O-])([O-])[O-] [Cu-phendione, [Cu(phendione)3](ClO4)2·8H2O]
C. elegans LD50 [2]: 280 µM

O=C1C(=O)c2cccnc2-c2ncccc21 [Phendione, 1,10-phenanthroline-5,6-dione]
C. elegans LD50 [2]: 719 µM | larval motility compared to the control group ([4]; A. cantonensis L1 larvae): significantly reduced

Ivermectin
C. elegans LD50 [2]: 4.1 µM

2-oxopopulifolic acid methyl ester
pEC50 [1]: 4.30

Cc1ccc(C(C)C)cc1O [carvacrol]
pEC50 [1]: 4.25

CC1=CC(=O)CC2[C@]1(C)CC[C@@H](C)[C@]2(C)CCC(C)CC(=O)O (some centres unmarked) [2-oxopopulifolic acid]
pEC50 [1]: 4.30

O=[N+]([O-])[O-].[Ag+] [AgNO₃]
antischistosomal activity [3]: no antischistosomal activity | activity against A. cantonensis [4]: no activity

C=CC(C)(C)c1cc(/C=C/C(=O)c2ccc(O)cc2)c(OC)cc1O [licochalcone A]
pEC50 [1]: 4.30

O=c1c(O)c(-c2ccc(O)cc2)oc2cc(O)cc(O)c12 [kaempferol]
pEC50 [1]: 4.09

Reference: publication PMC11807182 (Scientific Reports, 2025)
